Data published in ChEMBL document CHEMBL2380202, “Identification of substituted 2-thio-6-oxo-1,6-dihydropyrimidines as inhibitors of human lactate dehydrogenase” (Bioorg Med Chem Lett, 2013).
In brackets after ≈: the same amount, converted by molar mass. Activity calls are given as the source filed them. The calls are words filed in the database; no cut-off is given here.

Experiments:
[1] = Aqueous solubility of the compound in PBS buffer at pH 7.2 at 100 uM after 24 hrs; type: physicochemical
Procedure, shortened: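 Aqueous solubility estimated from a high-throughput assay; single determination (n = 1).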

[2] = molecular target: T1, L-lactate dehydrogenase A chain (Homo sapiens, UniProt P00338); assay: Inhibition of human recombinant carboxy-terminal his-tagged LDHA (1 to 331) expressed in Escherichia coli using pyruvate as substrate after 10 mins by UV endpoint analysis
[3] = molecular target: L-lactate dehydrogenase B chain (Homo sapiens, UniProt P07195); assay: Inhibition of human recombinant carboxy-terminal his-tagged LDHB (1 to 333) expressed in insect cells using pyruvate as substrate after 10 mins by UV endpoint analysis
L-lactate dehydrogenase B chain, sequence (P07195 whole entry): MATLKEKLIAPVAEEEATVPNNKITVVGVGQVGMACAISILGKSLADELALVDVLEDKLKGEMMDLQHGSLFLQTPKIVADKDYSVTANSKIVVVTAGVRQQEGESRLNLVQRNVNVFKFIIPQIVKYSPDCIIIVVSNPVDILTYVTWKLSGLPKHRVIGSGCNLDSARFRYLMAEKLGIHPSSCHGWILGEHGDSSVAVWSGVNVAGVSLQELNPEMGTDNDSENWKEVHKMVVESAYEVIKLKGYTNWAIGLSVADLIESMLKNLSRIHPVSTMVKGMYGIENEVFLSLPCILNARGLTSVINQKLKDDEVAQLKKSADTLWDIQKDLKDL

[4] = molecular target: T1, L-lactate dehydrogenase A chain; assay: Binding affinity to human recombinant carboxy-terminal avi-tagged LDHA (1 to 331) expressed in Escherichia coli by surface plasmon resonance analysis presence of NADH
Procedure, shortened: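 SPR with NADH present; twofold dilution series of analyte injections; K_D obtained by fitting kinetics or the equilibrium dose response; arithmetic mean of 2 separate runs.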

[5] = molecular target: L-lactate dehydrogenase (Homo sapiens) (UniProt V9HWB9); assay: Inhibition of LDH in human HCC1954 cells assessed as lactate accumulation up to 50 uM after 6 hrs; type: cell-based
[6] = Clearance in human liver microsomes at 1 uM up to 60 mins; type: ADME, Microsome
Procedure, shortened: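 Human liver microsome stability, single determination (n = 1); in vitro result extrapolated to in vivo clearance, classed stable below 6.2 and labile above 15.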

[7] = molecular target: T2, Malate dehydrogenase, cytoplasmic (Homo sapiens, UniProt P40925); assay: Inhibition of human recombinant carboxy-terminal his-tagged MDH-1 (3 to 334) expressed in Escherichia coli using oxaloacetic acid as substrate after 10 mins by UV endpoint analysis
T2 sequence (P40925 whole entry): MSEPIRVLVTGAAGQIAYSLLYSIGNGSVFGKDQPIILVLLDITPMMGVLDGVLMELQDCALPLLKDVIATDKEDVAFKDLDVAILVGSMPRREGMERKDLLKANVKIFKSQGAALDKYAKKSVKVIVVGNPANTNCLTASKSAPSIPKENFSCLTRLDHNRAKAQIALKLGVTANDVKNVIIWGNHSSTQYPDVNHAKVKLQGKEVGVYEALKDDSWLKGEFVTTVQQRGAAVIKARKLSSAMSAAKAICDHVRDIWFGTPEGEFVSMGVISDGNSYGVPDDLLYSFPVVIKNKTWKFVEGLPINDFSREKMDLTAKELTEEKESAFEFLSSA
Procedure, shortened: (§1)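 Biochemical enzyme inhibition; reported as the arithmetic mean of 2 separate runs (n = 2).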

[8] = molecular target: T1, L-lactate dehydrogenase A chain; assay: Inhibition of human recombinant carboxy-terminal his-tagged LDHA (1 to 331) expressed in Escherichia coli using pyruvate as substrate after 10 mins by MS endpoint analysis; procedure, shortened: as §1
[9] = molecular target: T1, L-lactate dehydrogenase A chain; assay: Binding affinity to human recombinant carboxy-terminal avi-tagged LDHA (1 to 331) expressed in Escherichia coli by surface plasmon resonance analysis absence of NADH
Procedure, shortened: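 SPR run without NADH; analyte injected as a twofold dilution series; K_D estimated relative to a control; mean of 2 separate runs.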

[10] = molecular target: T3, Malate dehydrogenase, mitochondrial (Homo sapiens, UniProt P40926); assay: Inhibition of human recombinant carboxy-terminal his-tagged MDH-2 (20 to 338) expressed in Escherichia coli using oxaloacetic acid as substrate after 10 mins by UV endpoint analysis; procedure, shortened: as §1
T3 sequence (P40926 whole entry): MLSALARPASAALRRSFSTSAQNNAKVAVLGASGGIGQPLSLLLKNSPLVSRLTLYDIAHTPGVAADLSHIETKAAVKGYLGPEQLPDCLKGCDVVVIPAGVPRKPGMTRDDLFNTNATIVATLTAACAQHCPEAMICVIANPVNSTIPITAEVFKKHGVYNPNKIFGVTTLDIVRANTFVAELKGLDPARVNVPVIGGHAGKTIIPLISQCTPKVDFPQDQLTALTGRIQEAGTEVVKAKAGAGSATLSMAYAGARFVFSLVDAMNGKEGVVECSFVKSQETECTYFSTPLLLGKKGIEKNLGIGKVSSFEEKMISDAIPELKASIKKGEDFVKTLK

Row | IC50 [2] [µM] | IC50 [3] [µM] | Kd [4] [µM] | SMILES | other results
1 | 0.75 | 3.7 | 5.1 | CC(Sc1nc(-c2ccc(Cl)c(Cl)c2)c(C#N)c(=O)[nH]1)C(=O)Nc1ccc(S(N)(=O)=O)cc1 (racemic) | solubility at 24 h, 100 µM [1]: 30 µM (≈ 15.7 µg/mL); inhibition [5]: inactive; CLhep predicted at 1 µM [6]: 2.6 mL/min/kg
2 | > 100 |  | 1110 | COc1ccccc1NC(=O)CSc1nc(-c2ccc(Cl)cc2)c(C#N)c(=O)[nH]1 | 
3 | 12.1 |  | 15.4 | N#Cc1c(-c2ccccc2)nc(SCC(=O)Nc2ccc(S(N)(=O)=O)cc2)[nH]c1=O | 
4 | 7.4 | 7.7 | 8.9 | CCC(Sc1nc(-c2cccc(OC)c2)c(C#N)c(=O)[nH]1)C(=O)Nc1ccc(S(N)(=O)=O)cc1 (racemic) | CLhep predicted at 1 µM [6]: 6.9 mL/min/kg
5 | 55.8 | > 100 | 386 | N#Cc1c(-c2ccc(Cl)cc2)nc(SCC(=O)Nc2cccc(Cl)c2)[nH]c1=O | 
6 | 46.8 | > 100 | 314 | N#Cc1c(-c2ccc(Cl)cc2)nc(SCC(=O)Nc2ccc(F)c(Cl)c2)[nH]c1=O | 
7 | 27.6 |  | 466 | Cc1ccc(NC(=O)CSc2nc(-c3ccc(Cl)cc3)c(C#N)c(=O)[nH]2)cc1Cl | 
8 | 0.48 | 3 | 2.2 | CC(Sc1nc(-c2ccc(Cl)cc2)c(C#N)c(=O)[nH]1)C(=O)Nc1ccc(S(N)(=O)=O)cc1 (racemic) | solubility at 24 h, 100 µM [1]: 58 µM (≈ 28.4 µg/mL); inhibition [5]: inactive; CLhep predicted at 1 µM [6]: 2.6 mL/min/kg
9 | > 100 |  | 1060 | Cc1cccc(NC(=O)CSc2nc(-c3ccc(Cl)cc3)c(C#N)c(=O)[nH]2)c1C | 
10 | 55.7 | > 100 | 570 | N#Cc1c(-c2ccc(Cl)cc2)nc(SCC(=O)Nc2ccc(Cl)cc2)[nH]c1=O | 
11 | > 100 |  |  | CC(Sc1nc(-c2ccccc2)cc(=O)[nH]1)C(=O)Nc1ccc(S(N)(=O)=O)cc1 (racemic) | 
12 | 26.5 | > 100 | 640 | COc1ccc(NC(=O)CSc2nc(-c3ccc(Cl)cc3)c(C#N)c(=O)[nH]2)cc1Cl | 
13 |  | 33.8 |  | NC(=O)C(=O)O [OXAMATE] | 
14 | 0.65 | 2.4 | 3 | CCC(Sc1nc(-c2ccc(Cl)cc2)c(C#N)c(=O)[nH]1)C(=O)Nc1ccc(S(N)(=O)=O)cc1 (racemic) | solubility at 24 h, 100 µM [1]: 136 µM (≈ 68.5 µg/mL); CLhep predicted at 1 µM [6]: 2.8 mL/min/kg
15 | > 100 | > 100 | 532 | CNS(=O)(=O)c1ccc(NC(=O)CSc2nc(-c3ccc(Cl)cc3)c(C#N)c(=O)[nH]2)cc1 | 
16 | 8.8 |  | 6.1 | N#Cc1c(-c2ccc(Cl)cc2)nc(SCC(=O)Nc2ccc(S(N)(=O)=O)cc2)[nH]c1=O | IC50 [7]: > 10 µM; IC50 [8]: 1.9 µM; Kd [9]: 384 µM; IC50 [10]: > 10 µM; CLhep predicted at 1 µM [6]: 5.3 mL/min/kg
17 | 50.2 | > 100 | 462 | Cc1c(Cl)cccc1NC(=O)CSc1nc(-c2ccc(Cl)cc2)c(C#N)c(=O)[nH]1 | 
18 |  |  |  | COc1ccc(CNC(=O)c2cc(=O)c3c(O)cc(OCCc4ccc(NC(=O)C(=O)O)c(OC)c4)cc3o2)cc1 | IC50 [7]: 6.78 µM; IC50 [10]: 8.48 µM
19 | > 100 |  | 1010 | Cc1ccccc1NC(=O)CSc1nc(-c2ccc(Cl)cc2)c(C#N)c(=O)[nH]1 | 
20 | 0.71 | 2.3 | 2.9 | CC(Sc1nc(-c2ccc(Cl)c(F)c2)c(C#N)c(=O)[nH]1)C(=O)Nc1ccc(S(N)(=O)=O)cc1 (racemic) | solubility at 24 h, 100 µM [1]: 64 µM (≈ 32.5 µg/mL); inhibition [5]: inactive; CLhep predicted at 1 µM [6]: 3.4 mL/min/kg
21 | 12.5 |  |  | CC(Sc1ncc(C#N)c(=O)[nH]1)C(=O)Nc1ccc(S(N)(=O)=O)cc1 (racemic) | 
22 | 22.6 |  | 552 | CC(C)c1ccc(NC(=O)CSc2nc(-c3ccc(Cl)cc3)c(C#N)c(=O)[nH]2)cc1 | 
23 | 38.6 | > 100 | 552 | Cc1ccc(NC(=O)CSc2nc(-c3ccc(Cl)cc3)c(C#N)c(=O)[nH]2)cc1C | 
24 | > 100 |  | 1210 | CCc1ccccc1NC(=O)CSc1nc(-c2ccc(Cl)cc2)c(C#N)c(=O)[nH]1 | 
25 | 42.4 |  | 38.4 | COc1cccc(-c2nc(SCC(=O)Nc3ccc(S(N)(=O)=O)cc3)[nH]c(=O)c2C#N)c1 | 
